Kir21 inh – inhibitors of mouse Kir2.1 inward-rectifier potassium channel; Inward rectifier potassium channel 2 (Mus musculus), P35561; HEK293-Kir2.1, FluxOR thallium flux fluorescence; active compounds read low; B-score at 10 µM; 310,000 compounds, 0.85% hits;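 active means fluorescence ratio B-score at or below minus 3 SD of library scores, with starting-brightness B-score within 2 SD, cut at about -4.2 in these data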;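 further: channel flux triggered by added potassium and thallium sulfate stimulus; B-score of peak minus minimum fluorescence over baseline after thallium stimulus; more negative B-score means stronger Kir2.1 block with less thallium influx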
KCNK9 block – KCNK9 potassium channel inhibitors, primary screen, HEK293 cells, thallium flux | Potassium channel subfamily K member 9 (Homo sapiens), Q9NPC2 | FluxOR thallium flux fluorescence; active compounds read low | B-score at 10 µM | 310,000 compounds, 1.2% hits | AID 488922, 2010;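 active means ratio B-score over 3 SD below the library mean, with starting fluorescence within 5 SD of its mean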;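 further: negative B-score means less thallium flux so channel inhibition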
KCNQ1 act – potentiators or activators of KCNQ1 channel, primary screen, cell-based, thallium flux, high-throughput | B-score at 10 µM | CHO-K1 KCNQ1, thallium flux FluxOR fluorescence; active compounds read high | AID 2648, 2010 | 310,000 compounds, 0.35% hits;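 active means fluorescence ratio B-score, a plate-corrected score, at least three library SD, with initial intensity B-score within 5 SD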
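Assay system: CHO-K1 cells stably expressing KCNQ1; Medium: assay buffer with matched DMSO; Also added: K+/Tl+ depolarizing stimulus; Dosing: single dose; Timing: dye 90 min, compound 20 min, room temperature; Measured by: kinetic FluxOR thallium fluorescence, 10-s 1-Hz baseline, 110-s post-stimulus read; Read-out: peak-minus-minimum fluorescence over initial fluorescence, negative-control normalized, B-scored.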
KCNQ1 block – inhibitors of human KCNQ1 channel, primary screen, cell-based, thallium flux, high-throughput | B-score at 10 µM | AID 2642, 2010 | CHO-K1 KCNQ1, FluxOR thallium flux fluorescence; active compounds read high | 310,000 compounds, 1.3% hits;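 active means compounds whose thallium flux B-score, printed positive for inhibition, exceeds three library SD while starting fluorescence stays within three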;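 further: channel opened by potassium depolarization with thallium stimulus after 20 min compound exposure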
hERG rescue – hERG rescue from dofetilide block, primary screen, cell-based, CHO-hERG, FluxOR thallium flux, dofetilide IC70 | AID 1511, 2009 | dofetilide IC70 present | Voltage-gated inwardly rectifying potassium channel KCNH2 (Homo sapiens), Q12809 | 310,000 compounds, 0.51% hits | activation (rescue from dofetilide block), less the hit threshold, % at 10 µM;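 active means activation above the mean of controls blocked by dofetilide plus 5 SD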;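 further: thallium influx through hERG after potassium depolarization seen as dye fluorescence rise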
KCNK3 inh – human KCNK3 channel inhibitors, primary screen, CHO cells, FluxOR thallium flux, B-score; Potassium channel subfamily K member 3 (Homo sapiens), O14649; FluxOR fluorescence; active compounds read low; B-score at 10 µM; 340,000 compounds, 0.84% hits;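 active means B-score under library mean minus 4 SD, starting fluorescence ratio at most library mean plus 5 SD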;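 further: more negative B-score means stronger inhibition of thallium flux through KCNK3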
Target sequence (O14649 whole entry, looked up): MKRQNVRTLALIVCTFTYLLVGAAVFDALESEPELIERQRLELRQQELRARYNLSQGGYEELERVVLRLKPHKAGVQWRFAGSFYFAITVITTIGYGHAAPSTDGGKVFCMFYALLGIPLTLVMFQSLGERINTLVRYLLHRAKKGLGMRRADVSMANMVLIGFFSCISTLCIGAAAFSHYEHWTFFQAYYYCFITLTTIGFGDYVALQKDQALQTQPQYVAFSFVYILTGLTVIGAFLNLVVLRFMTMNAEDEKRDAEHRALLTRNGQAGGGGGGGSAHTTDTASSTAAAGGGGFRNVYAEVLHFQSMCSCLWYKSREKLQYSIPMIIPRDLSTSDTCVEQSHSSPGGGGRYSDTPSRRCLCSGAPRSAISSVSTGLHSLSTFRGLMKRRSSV
KCNK9 block conf – KCNK9 potassium channel inhibitors, confirmation, HEK293 cells, thallium flux, duplicate; shares compounds with KCNK9 block; FluxOR thallium flux fluorescence; inhibition, % at 10 µM; 4,900 compounds, 43% hits; AID 492992, 2010;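 active means thallium signal inhibited by more than 5 SD of the compound-free buffer control wells, on both duplicate plates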;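 further: 0% = assay buffer control wells without compound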
Kir21 sel – mouse Kir2.1 channel inhibition, confirmation, selectivity assay for KCNK9 modulator project, cell-based, HEK293, thallium flux; shares compounds with KCNK9 block; Kir2.1 cells, FluxOR thallium flux fluorescence; inhibition, % at 10 µM; 4,900 compounds, 4% hits; AID 492993, 2010;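 active means thallium signal drop more than 5 SD beyond the mean of the no-compound control wells, seen in both duplicate plates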;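 further: signal is fluorescence rise after thallium addition divided by baseline fluorescence; plate controls were assay buffer only for no effect and full block by chlorpromazine control for full effect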
HEK293 Tl ctr – thallium flux in non-induced HEK293 cells, confirmation, counter-screen for KCNK9 inhibitor project, cell-based, second counter screen, non-induced KCNK9-HEK293; shares compounds with KCNK9 block; FluxOR thallium flux; inhibition, % at 10 µM; 4,900 compounds, 40% hits; AID 492997, 2010;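 active means thallium signal drop beyond 5 SD of the untreated control mean, on both duplicate plates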;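 further: plate controls were buffer only IC0 wells for no effect and SID17386958 at its maximal inhibitory level for full effect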
Active calls of the source: *. Sampled rows, rich in hits. Any-hit rate of the full collection: about 3.8%.

How did CC(C)c1ccc(C2C3=C(COC3=O)Nc3cc4c(cc32)OCO4)cc1 (stereo not drawn) do in these assays?
Kir21 inh: 1.1; KCNK9 block: -9.4*; KCNQ1 act: inactive; KCNQ1 block: inactive; hERG rescue: -17; KCNK3 inh: inactive; KCNK9 block conf: inactive; Kir21 sel: inactive; HEK293 Tl ctr: inactive

How did Cn1c(SCC(=O)NCc2ccccc2)ncc(C(=O)Nc2ccccc2)c1=O do in these assays?
Kir21 inh: -0.5; KCNK9 block: inactive; KCNQ1 act: inactive; KCNQ1 block: inactive; hERG rescue: -4; KCNK3 inh: inactive

How did Cc1ccc(S(=O)(=O)N2CCC(=O)N(CCOCc3cccc(C)c3)CC2)cc1 do in these assays?
Kir21 inh: -1.7; KCNK9 block: inactive; KCNQ1 act: inactive; KCNQ1 block: inactive; hERG rescue: -10; KCNK3 inh: inactive; KCNK9 block conf: inactive; Kir21 sel: inactive; HEK293 Tl ctr: inactive

How did Cc1ccc(C(=O)Nc2cccc(C(=O)NCc3ccccc3)c2)o1 do in these assays?
Kir21 inh: -0.74; KCNK9 block: inactive; KCNQ1 act: inactive; KCNQ1 block: inactive; hERG rescue: -10; KCNK3 inh: inactive

Results for CC(C)N(Cc1ccccc1)C(=O)CCS(=O)(=O)c1ccc2c(c1)oc(=O)n2C ?
Kir21 inh: 0.34; KCNK9 block: inactive; KCNQ1 act: inactive; KCNQ1 block: inactive; hERG rescue: -6; KCNK3 inh: inactive

How did Cc1ccc(CN2CCc3c(OCC(=O)Nc4cccc(C)c4C)cccc3C2=O)cc1 do in these assays?
Kir21 inh: 1.3; KCNK9 block: inactive; KCNQ1 act: inactive; KCNQ1 block: inactive; hERG rescue: -16

What do the screens show for `O=C(CNC(c1ccccc1)c1ccccc1)Nc1cc([N+](=O)[O-])ccc1Cl`?
Kir21 inh: -0.34; KCNK9 block: -9.2*; KCNQ1 act: inactive; KCNQ1 block: inactive; hERG rescue: -10; KCNK3 inh: inactive; KCNK9 block conf: 69%*; Kir21 sel: inactive; HEK293 Tl ctr: 41%*

Results for Cc1cccc(N2CCN(C(=O)c3ccc4c(c3)c(C)c(C)n4C)CC2C)c1 (stereo not drawn) ?
Kir21 inh: -0.32; KCNK9 block: inactive; KCNQ1 act: inactive; KCNQ1 block: inactive; hERG rescue: -11; KCNK3 inh: inactive; KCNK9 block conf: inactive; Kir21 sel: inactive; HEK293 Tl ctr: inactive

What do the screens show for `COc1ccc(OC)c(C(=O)c2c(C)oc3cc([N+](=O)[O-])c(O)c([N+](=O)[O-])c23)c1`?
Kir21 inh: 1.7; KCNK9 block: inactive; KCNQ1 act: inactive; KCNQ1 block: inactive; hERG rescue: -9; KCNK3 inh: inactive

What do the screens show for `CCn1nnc2cc(C(=O)N3CCC(C(=O)OC)CC3)ccc21`?
KCNK3 inh: inactive
